Test results from ChEMBL document CHEMBL1799968, “Dimethyl-diphenyl-propanamide derivatives as nonsteroidal dissociated glucocorticoid receptor agonists” (J Med Chem, 2010).

What was measured:
Estrogen receptor = target: T1, Estrogen receptor (Homo sapiens, UniProt P03372); assay: Binding affinity to ERalpha by fluorescence polarization assay
T1 sequence (P03372 whole entry): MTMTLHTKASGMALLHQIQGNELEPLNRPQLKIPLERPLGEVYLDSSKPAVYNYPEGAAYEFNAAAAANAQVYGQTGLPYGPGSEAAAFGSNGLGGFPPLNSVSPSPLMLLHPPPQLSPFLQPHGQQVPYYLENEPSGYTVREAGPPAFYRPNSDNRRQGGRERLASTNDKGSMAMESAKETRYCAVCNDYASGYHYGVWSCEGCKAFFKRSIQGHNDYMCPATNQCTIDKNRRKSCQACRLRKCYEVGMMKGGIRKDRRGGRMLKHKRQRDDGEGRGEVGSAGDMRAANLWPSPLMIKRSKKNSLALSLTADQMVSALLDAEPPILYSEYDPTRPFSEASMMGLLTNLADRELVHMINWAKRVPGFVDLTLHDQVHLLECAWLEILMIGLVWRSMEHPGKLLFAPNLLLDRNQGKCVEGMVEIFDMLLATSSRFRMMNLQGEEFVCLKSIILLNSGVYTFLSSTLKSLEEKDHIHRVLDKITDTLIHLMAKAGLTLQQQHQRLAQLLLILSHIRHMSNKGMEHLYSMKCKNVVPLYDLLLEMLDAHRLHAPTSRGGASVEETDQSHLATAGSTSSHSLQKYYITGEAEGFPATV
Procedure, shortened: (§1)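 Fluorescence polarization competition of test compound against a fluorescently labelled ligand for binding to full-length receptor or its ligand-binding domain.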

Progesterone receptor = target: T2, Progesterone receptor (Homo sapiens, UniProt P06401); assay: Binding affinity to progesterone receptor by fluorescence polarization assay; procedure, shortened: as §1
T2 sequence (P06401 whole entry): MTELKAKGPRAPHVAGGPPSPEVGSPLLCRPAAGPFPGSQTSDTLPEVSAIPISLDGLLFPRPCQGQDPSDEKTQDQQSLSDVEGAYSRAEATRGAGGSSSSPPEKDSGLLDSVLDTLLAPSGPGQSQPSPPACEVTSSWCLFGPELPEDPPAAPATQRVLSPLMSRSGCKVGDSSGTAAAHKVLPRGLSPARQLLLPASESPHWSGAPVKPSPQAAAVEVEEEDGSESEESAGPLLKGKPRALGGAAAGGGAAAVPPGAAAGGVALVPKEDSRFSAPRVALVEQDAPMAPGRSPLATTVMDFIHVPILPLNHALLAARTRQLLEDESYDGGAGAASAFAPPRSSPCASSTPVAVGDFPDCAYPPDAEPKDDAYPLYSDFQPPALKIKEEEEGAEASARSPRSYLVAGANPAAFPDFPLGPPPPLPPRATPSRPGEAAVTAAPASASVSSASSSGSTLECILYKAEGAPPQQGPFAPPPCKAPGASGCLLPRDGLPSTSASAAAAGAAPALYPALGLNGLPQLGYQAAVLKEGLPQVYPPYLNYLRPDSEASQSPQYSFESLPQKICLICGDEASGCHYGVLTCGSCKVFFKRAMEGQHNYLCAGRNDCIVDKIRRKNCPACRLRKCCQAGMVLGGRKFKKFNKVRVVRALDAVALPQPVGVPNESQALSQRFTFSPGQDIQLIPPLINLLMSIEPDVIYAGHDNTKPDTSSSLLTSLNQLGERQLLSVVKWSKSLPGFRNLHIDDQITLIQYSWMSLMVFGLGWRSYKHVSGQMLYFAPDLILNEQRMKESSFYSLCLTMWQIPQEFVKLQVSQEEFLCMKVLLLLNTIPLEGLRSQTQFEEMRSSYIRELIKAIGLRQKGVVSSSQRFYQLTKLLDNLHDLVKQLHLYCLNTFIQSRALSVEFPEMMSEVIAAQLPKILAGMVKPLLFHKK

Androgen receptor = target: T3, Androgen receptor (Homo sapiens, UniProt P10275); assay: Binding affinity to androgen receptor by fluorescence polarization assay; procedure, shortened: as §1
T3 sequence (P10275 whole entry): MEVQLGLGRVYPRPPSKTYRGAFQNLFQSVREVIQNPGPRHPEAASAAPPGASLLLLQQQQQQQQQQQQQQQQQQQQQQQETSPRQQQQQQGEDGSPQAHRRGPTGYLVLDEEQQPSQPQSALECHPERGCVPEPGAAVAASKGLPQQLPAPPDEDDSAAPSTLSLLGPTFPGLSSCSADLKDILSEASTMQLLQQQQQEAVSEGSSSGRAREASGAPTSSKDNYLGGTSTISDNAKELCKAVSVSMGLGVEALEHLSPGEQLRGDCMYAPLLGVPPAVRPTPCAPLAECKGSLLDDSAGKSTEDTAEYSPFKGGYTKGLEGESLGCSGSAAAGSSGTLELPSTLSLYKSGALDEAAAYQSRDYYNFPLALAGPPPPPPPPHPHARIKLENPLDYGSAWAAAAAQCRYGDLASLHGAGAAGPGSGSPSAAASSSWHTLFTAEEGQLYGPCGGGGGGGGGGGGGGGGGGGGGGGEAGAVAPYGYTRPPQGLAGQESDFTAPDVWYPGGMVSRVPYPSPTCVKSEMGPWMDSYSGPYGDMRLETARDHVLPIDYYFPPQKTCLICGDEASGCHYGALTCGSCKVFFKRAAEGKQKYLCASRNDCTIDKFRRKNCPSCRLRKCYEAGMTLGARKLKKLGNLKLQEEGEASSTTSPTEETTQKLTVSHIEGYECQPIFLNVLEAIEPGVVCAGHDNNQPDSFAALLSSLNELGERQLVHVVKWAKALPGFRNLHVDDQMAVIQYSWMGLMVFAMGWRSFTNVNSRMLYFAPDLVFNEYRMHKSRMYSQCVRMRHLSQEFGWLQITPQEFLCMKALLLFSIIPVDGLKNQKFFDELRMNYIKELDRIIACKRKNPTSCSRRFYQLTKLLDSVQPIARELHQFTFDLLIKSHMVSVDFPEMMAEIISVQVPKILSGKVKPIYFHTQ

Rattus norvegicus [1] = assay: Antiinflammatory activity in po dosed carrageenan-induced paw edema Sprague-Dawley rat model assessed as inhibition of hind paw swelling after 5 hrs post carrageenan challenge; format: functional
Procedure, shortened: (§2)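 Male SD rats, fasted overnight plus up to 6 h more. Baseline hind paw volume taken by water plethysmometer. A single oral dose was given in a biologically acceptable medium. 2 h later, under anaesthesia, 1% carrageenan in PBS was injected subcutaneously into both hind paws. Volume was read 3 h post challenge, and swelling was taken as post-challenge minus baseline.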

Rattus norvegicus [2] = assay: Antiinflammatory activity against carrageenan-induced paw edema Sprague-Dawley rat model assessed as inhibition of hind paw swelling at 50 mg/kg administered as po single dose after 5 hrs post carrageenan challenge; format: functional; procedure, shortened: as §2
Rattus norvegicus [3] = assay: Toxicity in carrageenan-induced paw edema Sprague-Dawley rat model assessed as increase in blood glucose level at 50 mg/kg, po measured […] by glucometer; format: organism-based; set-up: dose 50 mg/kg, route oral; settings: in vivo
Procedure, shortened: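 Carrageenan paw edema rats (male SD, fasted, single oral dose, carrageenan 2 h postdose). Blood glucose was read by glucometer on tail-nick samples, at baseline and 5 h after dosing.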

Rattus norvegicus [4] = assay: Antiinflammatory activity against carrageenan-induced paw edema Sprague-Dawley rat model assessed as inhibition of hind paw swelling at 30 mg/kg, po measured after 5 hrs post carrageenan challenge; format: functional; settings: Rattus norvegicus, Sprague-Dawley, po, 5 h; procedure, shortened: as §2
Rattus norvegicus [5] = assay: Serum concentration in fasted Sprague-Dawley rat at 15 mg/kg, po after 6 hrs; settings: in vivo

Ki (Estrogen receptor) [nM] | Ki (Progesterone receptor) [nM] | Ki (Androgen receptor) [nM] | serum concentration (Rattus norvegicus [5]) [nM] | SMILES | Activity (Rattus norvegicus [1]) | ED50 (Rattus norvegicus [1]) [mg/kg] | inhibition in vivo at 50 mg/kg (Rattus norvegicus [2]) [%] | Activity (Rattus norvegicus [3]) [%] | inhibition in vivo at 30 mg/kg (Rattus norvegicus [4]) [%]
5500 | 53 | 696 | 157 | CC(C)(C(=O)Nc1nncs1)[C@H]1c2ccccc2Oc2cc(O)ccc21 | Dose-dependent effect | 44 | – | – | 56
> 50000 | 31 | 370 | – | CC(C)(C(=O)Nc1nccs1)[C@@H](c1ccccc1)c1ccc(O)c(Br)c1 | – | – | – | – | –
2300 | 22 | 2340 | – | CC(C)(C(=O)Nc1nccs1)[C@H]1c2ccccc2Oc2cc(O)ccc21 | – | – | – | – | –

Continued, compound first:

SMILES | Ki (Estrogen receptor) [nM] | Ki (Progesterone receptor) [nM] | Ki (Androgen receptor) [nM] | serum concentration (Rattus norvegicus [5]) [nM] | Activity (Rattus norvegicus [1]) | ED50 (Rattus norvegicus [1]) [mg/kg] | inhibition in vivo at 50 mg/kg (Rattus norvegicus [2]) [%] | Activity (Rattus norvegicus [3]) [%] | inhibition in vivo at 30 mg/kg (Rattus norvegicus [4]) [%]
CC(C)(C(=O)Nc1nccs1)[C@@H](c1ccccc1)c1ccc(O)c(F)c1 | > 50000 | 53 | 1030 | – | Dose-dependent effect | 45 | 61 | < 1 | –
CC(C)(C(=O)Nc1nccs1)[C@@H](c1ccccc1)c1ccc(O)cc1 | > 100000 | 273 | 1060 | – | – | – | – | – | –
